# Laboratory results from ChEMBL document CHEMBL3856250, “Discovery of 6-Fluoro-5-(R)-(3-(S)-(8-fluoro-1-methyl-2,4-dioxo-1,2-dihydroquinazolin-3(4H)-yl)-2-methylphenyl)-2-(S)-(2-hydroxypropan-2-yl)-2,3,4,9-tetrahydro-1H-carbazole-8-carboxamide (BMS-986142): A Reversible Inhibitor of Bruton's Tyrosine Kinase (BTK) Conformationally Constrained by Two …” (J Med Chem, 2016).
# The source made the active and inactive calls. No cut-off for these calls is given here.
# Legend:
# [1] = Stability of the compound in methanol at 37 degC after 5 days; format: physicochemical; conditions: 120 h
# [2] = Stability in plasma (unknown origin) at 37 degC after 5 days; format: ADME, cell-free; conditions: 120 h
# [3] = Cmax in mouse at 10 mg/kg, iv or po; format: ADME, organism-based; conditions: in vivo
# [4] = AUC in mouse at 10 mg/kg; format: ADME, organism-based; conditions: in vivo
# [5] = species on record: Homo sapiens; test: Selectivity ratio of IC50 for JAK2 (unknown origin) to IC50 for full length recombinant human His-tagged BTK expressed in baculovirus
# [6] = species on record: Homo sapiens; test: Inhibition of Na+ channel (unknown origin) at 10 uM at 1 Hz by patch clamp assay
# [7] = species on record: Homo sapiens; test: Inhibition of Na+ channel (unknown origin) at 10 uM at 4 Hz by patch clamp assay
# [8] = tested on: Mus musculus; test: Anti-autoimmune activity in lupus prone NZB/WF1 mouse model assessed as inhibition of increase in severe proteinuria at 30 mg/kg, po administered qd for 16 weeks; format: functional, organism-based
# Summary of the method: (§1)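 Female NZB/WF1 mice, 24 weeks old, were randomized (n = 12 per group) after baseline body weight, proteinuria and serum dsDNA titers were measured. They were dosed by oral gavage once daily for 16 weeks in 80:20 PEG400/water vehicle, with prednisolone 10 mg/kg as the comparator arm. Health was monitored routinely, and weight, proteinuria and anti-dsDNA titers were measured every 3 weeks.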
# [9] = tested on: Mus musculus; test: Anti-autoimmune activity in lupus prone NZB/WF1 mouse model assessed as protection from disease-related death at 30 mg/kg, po administered qd for 16 weeks; format: functional, organism-based; summary of the method: as §1
# [10] = tested on: Mus musculus; test: Anti-autoimmune activity in lupus prone NZB/WF1 mouse model assessed as protection against tubulo-interstitial nephritis at 30 mg/kg, po administered qd for 16 weeks; format: functional, organism-based; summary of the method: as §1
# [11] = tested on: Mus musculus; test: Anti-autoimmune activity in lupus prone NZB/WF1 mouse model assessed as protection against glomerular nephritis at 30 mg/kg, po administered qd for 16 weeks; format: functional, organism-based; summary of the method: as §1
# [12] = tested on: Mus musculus; test: Anti-autoimmune activity in lupus prone NZB/WF1 mouse model assessed as protection against inflammatory infiltration at 30 mg/kg, po administered qd for 16 weeks; format: functional, organism-based; summary of the method: as §1
# [13] = tested on: Mus musculus; test: Anti-autoimmune activity in lupus prone NZB/WF1 mouse model assessed as reduction in immune complex deposits at 30 mg/kg, po administered qd for 16 weeks; format: functional, organism-based; summary of the method: as §1
# [14] = tested on: Mus musculus; test: Antiathritis activity in anticollagen antibody-induced arthritis BALB/c mouse model assessed as reduction in LPS-induced bone resorption in right hind paws at 5 and 20 mg/kg, po qd followed by LPS addition on day 3 measured after 11 days relative to control; format: functional, organism-based
# [15] = tested on: Mus musculus; test: Antiathritis activity in anticollagen antibody-induced arthritis BALB/c mouse model assessed as reduction in LPS-induced inflammation in right hind paws at 5 and 20 mg/kg, po qd followed by LPS addition on day 3 measured after 11 days relative to control; format: functional, organism-based
# [16] = species on record: Homo sapiens; test: Inhibition of Ca2+ channel (unknown origin) at 10 uM by patch clamp assay
# [17] = target: T1, Tyrosine-protein kinase BTK (Homo sapiens, UniProt Q06187); test: Inhibition of BTK in human whole blood assessed as suppression of BCR/anti-IgM/IgG-stimulated CD69 surface expression after 18 hrs with agitation by FITC-staining based FACS analysis; format: tissue-based
# [18] = target: T1, Tyrosine-protein kinase BTK
# [19] = target: T1, Tyrosine-protein kinase BTK; test: Inhibition of BTK in human Ramos-B cells assessed as suppression of BCR/anti-IgM-stimulated Ca2+ flux after 1 hr incubation in dark by FLIPR1 assay
# [20] = Drug metabolism in mouse assessed as metabolite 13c formation at 10 mg/kg, iv or po; format: ADME, organism-based; conditions: in vivo
# [21] = tested on: Mus musculus; test: Anti-autoimmune activity in lupus prone NZB/WF1 mouse model assessed as protection against tubulo-interstitial nephritis at 10 mg/kg, po administered qd for 16 weeks; format: functional, organism-based
# [22] = tested on: Mus musculus; test: Anti-autoimmune activity in lupus prone NZB/WF1 mouse model assessed as protection against glomerular nephritis at 10 mg/kg, po administered qd for 16 weeks; format: functional, organism-based
# [23] = tested on: Mus musculus; test: Anti-autoimmune activity in lupus prone NZB/WF1 mouse model assessed as protection against inflammatory infiltration at 10 mg/kg, po administered qd for 16 weeks; format: functional, organism-based
# [24] = tested on: Mus musculus; test: Anti-autoimmune activity in lupus prone NZB/WF1 mouse model assessed as reduction in immune complex deposits at 10 mg/kg, po administered qd for 16 weeks; format: functional, organism-based
# [25] = Protein binding in human serum; format: ADME; conditions: read-out: PPB (converted)
# [26] = Drug level in rat plasma treated with 4-(3-(S)-(8-Fluoro-1-methyl-2,4-dioxo-1,2-dihydroquinazolin-3(4H)-yl)-2-methylphenyl)7-(2-hydroxypropan-2-yl)-9H-carbazole-1-carboxamide after 1 hr by HPLC analysis; format: ADME
# Summary of the method: (§2)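 Atropisomer distribution was followed in plasma from multiple species incubated at 37 °C over 4 h.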
# [27] = Drug level in human plasma treated with 4-(3-(S)-(8-Fluoro-1-methyl-2,4-dioxo-1,2-dihydroquinazolin-3(4H)-yl)-2-methylphenyl)7-(2-hydroxypropan-2-yl)-9H-carbazole-1-carboxamide after 4 hrs by HPLC analysis; format: ADME; summary of the method: as §2
# [28] = Drug level in cynomolgus monkey plasma treated with 4-(3-(S)-(8-Fluoro-1-methyl-2,4-dioxo-1,2-dihydroquinazolin-3(4H)-yl)-2-methylphenyl)7-(2-hydroxypropan-2-yl)-9H-carbazole-1-carboxamide after 4 hrs by HPLC analysis; format: ADME, Macaca fascicularis; summary of the method: as §2
# [29] = Stability of the compound in methanol at 37 degC assessed as kinetic half life; format: physicochemical
# [30] = Cmax in mouse at 5 mg/kg; format: ADME, organism-based; design: dose 5 mg/kg; conditions: in vivo
# [31] = AUC in mouse at 5 mg/kg; format: ADME, organism-based; conditions: in vivo
# [32] = Stability of the compound in methanol at 37 degC after 3 days; format: physicochemical; conditions: 72 h
# [33] = Drug metabolism in dog plasma assessed as compound-6 formation after 4 hrs by HPLC analysis; format: ADME, cell-free, Canis lupus familiaris; summary of the method: as §2
# [34] = Drug metabolism in mouse plasma assessed as compound-6 formation after 4 hrs by HPLC analysis; format: ADME, cell-free; summary of the method: as §2
# [35] = Drug metabolism in rat plasma assessed as compound-6 formation after 4 hrs by HPLC analysis; format: ADME, cell-free; summary of the method: as §2
# [36] = Drug level in mouse treated with 3-Chloro-4-(R)-(3-(S)-(8-fluoro-1-methyl-2,4-dioxo-1,2-dihydroquinazolin-3(4H)-yl)-2-methylphenyl)-7-(2-hydroxypropan-2-yl)-9H-carbazole-1-carboxamide assessed as compound formation; format: ADME; conditions: in vivo
# [37] = Drug level in rat treated with 3-Chloro-4-(R)-(3-(S)-(8-fluoro-1-methyl-2,4-dioxo-1,2-dihydroquinazolin-3(4H)-yl)-2-methylphenyl)-7-(2-hydroxypropan-2-yl)-9H-carbazole-1-carboxamide assessed as compound formation; format: ADME; conditions: in vivo
# [38] = Drug level in dog treated with 3-Chloro-4-(R)-(3-(S)-(8-fluoro-1-methyl-2,4-dioxo-1,2-dihydroquinazolin-3(4H)-yl)-2-methylphenyl)-7-(2-hydroxypropan-2-yl)-9H-carbazole-1-carboxamide assessed as compound formation; format: ADME, Canis lupus familiaris; conditions: in vivo
# [39] = Clearance in mouse at 10 mg/kg, iv or po; format: ADME, organism-based; conditions: in vivo
# T1 sequence (Q06187 whole entry): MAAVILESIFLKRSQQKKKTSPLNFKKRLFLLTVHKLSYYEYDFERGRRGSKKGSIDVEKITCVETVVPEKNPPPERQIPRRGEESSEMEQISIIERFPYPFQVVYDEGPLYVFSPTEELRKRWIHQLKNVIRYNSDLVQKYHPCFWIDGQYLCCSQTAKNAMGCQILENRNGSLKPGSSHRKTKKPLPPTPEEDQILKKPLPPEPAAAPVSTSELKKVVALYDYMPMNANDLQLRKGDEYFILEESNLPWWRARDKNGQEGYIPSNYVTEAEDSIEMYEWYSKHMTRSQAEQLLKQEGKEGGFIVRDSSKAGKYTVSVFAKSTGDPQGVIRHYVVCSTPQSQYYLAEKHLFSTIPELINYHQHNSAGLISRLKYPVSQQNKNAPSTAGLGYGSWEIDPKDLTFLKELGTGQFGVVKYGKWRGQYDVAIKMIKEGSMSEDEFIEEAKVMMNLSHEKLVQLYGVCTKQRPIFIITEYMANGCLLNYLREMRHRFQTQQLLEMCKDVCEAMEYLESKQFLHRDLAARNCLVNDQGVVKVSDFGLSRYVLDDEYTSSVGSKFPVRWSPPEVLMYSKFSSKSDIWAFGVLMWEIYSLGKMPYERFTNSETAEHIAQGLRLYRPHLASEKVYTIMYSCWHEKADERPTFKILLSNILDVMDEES
Cmax [3] [µM],AUC [4] [µM·h],Ratio IC50 [5],IC50 [17] [nM],IC50 [18] [nM],IC50 [19] [nM],SMILES,further results
4.7,41,–,–,–,–,Cc1c(-c2c(Cl)cc(C(N)=O)c3[nH]c4cc(C(C)(C)O)ccc4c23)cccc1-n1c(=O)c2cccc(F)c2n(C)c1=O,Stability [1]: Stable; Stability [2]: Stable
–,80,–,–,–,–,Cc1c(-c2ccc(C(N)=O)c3[nH]c4cc(C(C)(C)O)ccc4c23)cccc1-n1cnc2ccccc2c1=O,–
–,–,> 10000,–,–,–,Cc1c(-c2c(F)cc(C(N)=O)c3[nH]c4c(c23)CC[C@H](C(C)(C)O)C4)cccc1-n1c(=O)c2cccc(F)c2n(C)c1=O (atropisomer R),inhibition [6]: 10%; inhibition [7]: 13%; inhibition [8]: Active; Activity [9]: Active; Activity [10]: Active; Activity [11]: Active; Activity [12]: Active; Activity [13]: Active; Activity [14]: Active; Activity [15]: Active; inhibition [16]: 40%
6.3,48,–,240,0.65,17,Cc1cc(C(N)=O)c2[nH]c3cc(C(C)(C)O)ccc3c2c1-c1cccc(-n2c(=O)c3cccc(F)c3n(C)c2=O)c1C,–
–,–,180,–,11,190,Cc1c(-c2ccc(C(N)=O)c3[nH]c4c(c23)CC[C@@H](C(C)(C)O)C4)cccc1-n1c(=O)c2cccc(F)c2n(C)c1=O,–
5.5,28,–,–,–,–,Cc1c(-c2c(F)cc(C(N)=O)c3[nH]c4cc(C(C)(C)O)ccc4c23)cccc1-n1c(=O)c2cccc(F)c2n(C)c1=O,Drug metabolism [20]: Metabolite_Detected
–,–,910,150,–,36,Cc1c(-c2c(F)cc(C(N)=O)c3[nH]c4c(c23)CC[C@@H](C(C)(C)O)C4)cccc1-n1c(=O)c2cccc(F)c2n(C)c1=O,–
–,–,–,–,–,–,C[C@]12C=CC(=O)C=C1CC[C@@H]1[C@@H]2[C@@H](O)C[C@@]2(C)[C@H]1CC[C@]2(O)C(=O)CO,Activity [21]: Active; Activity [22]: Active; Activity [23]: Active; Activity [24]: Active
–,–,–,–,–,–,Cc1c(-c2ccc(C(N)=O)c3[nH]c4cc(C(C)(C)O)ccc4c23)cccc1-n1c(=O)c2cccc(F)c2n(C)c1=O,fraction unbound [25]: < 0.01; Drug uptake [26]: Active; Drug uptake [27]: Active; Drug uptake [28]: Active; half-life [29]: 1.15 h; Cmax [30]: 2.2 µM; AUC [31]: 25 µM·h; Stability [32]: Stable; Drug metabolism [33]: Metabolite_Notdetected; Drug metabolism [34]: Metabolite_Notdetected; Drug metabolism [35]: Metabolite_Notdetected
3.6,16,740,380,2.7,63,Cc1c(-c2ccc(C(N)=O)c3[nH]c4c(c23)CC[C@H](C(C)(C)O)C4)cccc1-n1c(=O)c2cccc(F)c2n(C)c1=O,–
–,–,–,–,1.6,–,Cc1c(-c2c(Cl)cc(C(N)=O)c3[nH]c4cc(C(C)(C)O)ccc4c23)cccc1-n1c(=O)[nH]c2c(F)cccc2c1=O,Drug metabolism [36]: Metabolite_Detected; Drug metabolism [37]: Metabolite_Detected; Drug metabolism [38]: Metabolite_Detected
4.5,25,–,–,–,–,Cc1c(-c2c(Cl)cc(C(N)=O)c3[nH]c4c(c23)CC[C@H](C(C)(C)O)C4)cccc1-n1c(=O)c2cccc(F)c2n(C)c1=O,CL [39]: 15%
–,–,–,–,25,750,Cc1c(-c2c(F)cc(C(N)=O)c3[nH]c4c(c23)CC[C@H](C(C)(C)O)C4)cccc1-n1c(=O)c2cccc(F)c2n(C)c1=O [BMS-986142],–
0.12,0.31,7100,120,–,6,Cc1c(-c2c(C#N)cc(C(N)=O)c3[nH]c4cc(C(C)(C)O)ccc4c23)cccc1-n1c(=O)c2cccc(F)c2n(C)c1=O,–
–,–,–,460,2.6,–,Cc1c(-c2ccc(C(N)=O)c3[nH]c4cc(C(C)(C)O)ccc4c23)cccc1-n1c(=O)c2ccccc2n(C)c1=O,Stability [32]: Stable
